The values that follow come from ChEMBL document CHEMBL3608271, “New phenolic compounds from the seeds of Nigella glandulifera and their inhibitory activities against human cancer cells” (Bioorg Med Chem Lett, 2015).

Holding throughout (type): functional, cell-based
Experiment [1] is described as follows: Cytotoxicity against human Bel7402 cells after 72 hrs by MTT assay. The conditions noted are these: Bel-7402, 72 h. A digest of the protocol: (§1)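 Cells seeded in 96-well plates and grown 24 h at 37 °C, 5% CO2, then exposed to test compound at five concentrations for 72 h. MTT (0.5 mg/mL in PBS) added, 4 h at 37 °C. Medium replaced with DMSO, shaken 3 min to dissolve formazan, optical density read at 544 nm. 5-Fluorouracil as positive control.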

The next experiment relates to HepG2. The experiment in a line: Cytotoxicity against human HepG2 cells after 72 hrs by MTT assay. To be noted: HepG2, 72 h. The method in brief:
as §1

A short description of experiment [2]: Cytotoxicity against human HCT8 cells after 72 hrs by MTT assay. To be noted: HCT-8, 72 h. A digest of the protocol:
as §1
(Tetrazolium dyes change colour on reduction, which living cells bring about.)

In the next experiment the test system is A549. The experiment in a line: Cytotoxicity against human A549 cells after 72 hrs by MTT assay. The conditions noted are these: A549, 72 h. The method in brief: as §1

For the compound `CC1(C)C=Cc2c(O)cc(CO)cc2O1`, the concentration for half-maximal inhibition (IC50) (as a rule, the midpoint of a concentration-inhibition curve) in experiment [1] was greater than 40 µM; in the experiment with HepG2 it was 17.3 µM; in experiment [2], greater than 40 µM; with A549, 36.3 µM.

`CC(C)=CCc1c(O)cc(CO)cc1O`: the IC50 in experiment [1] came out at 7.69 µM; in the experiment on HepG2 it was 15.8 µM; in experiment [2] it was 11.4 µM; with A549, 20.1 µM.

`O=c1[nH]cc(F)c(=O)[nH]1` [FLUOROURACIL]: the half-inhibitory concentration (IC50) in experiment [1] was found to be 10.1 µM; with HepG2, 16.4 µM; in experiment [2] it was 6.3 µM; in the experiment on A549 it was 14.2 µM.

As for `CC1(C)C=Cc2c(cc3c(c2O)C(=O)OC3)O1`, the IC50 is greater than 40 µM in experiment [1], 37 µM in the experiment with HepG2, 24.1 µM in experiment [2] and greater than 40 µM with A549.

In the case of `CC(C)(O)CCc1c(O)cc(CO)cc1O`, the half-inhibitory concentration (IC50) in experiment [1] is greater than 40 µM; in the experiment on HepG2 it was 17.8 µM; in experiment [2], greater than 40 µM; in the experiment on A549 it was greater than 40 µM.
